One assay concerns A549. Nature of the assay: Antiproliferative activity against human A549 cells after 24 hrs by MTT assay. It counts as functional. The conditions noted are these: A549, 24 h. In a few lines: (§1)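 MCF-7 and A549 cells grown in DMEM/10% FBS, 5% CO2, 37 °C; seeded at 1000 cells/well and left 24 h to reattach. Compound stocks 20 mM in DMSO, diluted in medium; 3-fold serial dilutions gave final […]. Exposure 24 h at 37 °C, then MTT read-out at 590 nm. GI50 calculated from absorbance.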

The target of assay [1] is T1, Epidermal growth factor receptor (Homo sapiens, UniProt P00533). The assay is described as follows: Inhibition of recombinant EGFR cytoplasmic domain (645 to 1186) (unknown origin) autophosphorylation after 1 hr.
The target in assay [2] is Receptor tyrosine-protein kinase erbB-2 (Homo sapiens, UniProt P04626). The assay is described as follows: Inhibition of human recombinant HER-2 cytoplasmic domain (676 to 1245) autophosphorylation after 1 hr. The procedure, abridged: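 His6-tagged HER-2 expressed in Sf-9 cells (3-day infection), purified by Ni-NTA at 4 °C. Enzyme (12.5 ng) preincubated with compound 10 min at room temperature, then 0.1 mM ATP-50 mM MgCl2 with MnCl2, Na3VO4 and DTT buffer added for 1 h. Autophosphorylation read by europium anti-phosphotyrosine DELFIA time-resolved fluorescence (ex 340/em 615 nm). Controls with and without ATP-MgCl2; triplicate.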
Receptor tyrosine-protein kinase erbB-2, sequence (P04626 whole entry, the tested form may be a part): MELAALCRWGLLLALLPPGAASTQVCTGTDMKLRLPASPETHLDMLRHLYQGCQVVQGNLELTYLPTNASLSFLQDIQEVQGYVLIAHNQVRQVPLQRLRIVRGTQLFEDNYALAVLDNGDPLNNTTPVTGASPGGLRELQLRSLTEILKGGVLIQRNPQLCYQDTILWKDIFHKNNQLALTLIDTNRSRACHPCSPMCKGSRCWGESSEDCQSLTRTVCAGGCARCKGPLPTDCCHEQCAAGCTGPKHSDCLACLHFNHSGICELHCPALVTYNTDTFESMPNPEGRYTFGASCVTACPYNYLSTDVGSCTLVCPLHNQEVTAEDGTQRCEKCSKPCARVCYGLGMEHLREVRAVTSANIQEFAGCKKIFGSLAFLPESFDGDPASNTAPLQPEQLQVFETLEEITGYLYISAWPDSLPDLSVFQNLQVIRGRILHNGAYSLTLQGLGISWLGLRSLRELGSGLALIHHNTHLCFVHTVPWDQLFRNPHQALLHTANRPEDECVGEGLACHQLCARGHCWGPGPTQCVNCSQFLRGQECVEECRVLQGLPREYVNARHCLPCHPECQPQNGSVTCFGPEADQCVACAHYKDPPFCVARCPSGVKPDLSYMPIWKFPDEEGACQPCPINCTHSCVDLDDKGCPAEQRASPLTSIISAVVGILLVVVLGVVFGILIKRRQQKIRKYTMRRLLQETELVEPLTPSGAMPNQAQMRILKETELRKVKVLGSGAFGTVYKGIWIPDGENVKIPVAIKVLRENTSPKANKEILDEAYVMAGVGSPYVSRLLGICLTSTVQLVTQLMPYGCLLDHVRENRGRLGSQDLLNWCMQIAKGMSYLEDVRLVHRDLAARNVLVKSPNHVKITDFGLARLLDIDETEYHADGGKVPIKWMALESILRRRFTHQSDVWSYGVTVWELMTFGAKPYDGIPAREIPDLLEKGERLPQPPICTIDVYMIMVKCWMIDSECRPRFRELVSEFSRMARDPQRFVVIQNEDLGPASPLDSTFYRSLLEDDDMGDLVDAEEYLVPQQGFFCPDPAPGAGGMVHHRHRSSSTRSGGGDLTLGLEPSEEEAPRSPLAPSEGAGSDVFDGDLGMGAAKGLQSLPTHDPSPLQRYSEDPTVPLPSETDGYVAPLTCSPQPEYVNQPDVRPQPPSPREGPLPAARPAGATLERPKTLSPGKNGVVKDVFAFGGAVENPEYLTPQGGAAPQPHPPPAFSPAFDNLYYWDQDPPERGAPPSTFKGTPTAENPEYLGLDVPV

The test system of the next assay is MCF7. The assay is described as follows: Antiproliferative activity against human MCF7 cells after 24 hrs by MTT assay. The assay is classed as functional. The conditions noted are these: MCF7, 24 h. In a few lines:
as §1

The target of assay [3] is T1, Epidermal growth factor receptor. Conditions: A549, 0.02 to 0.32 uM.
For a further assay, the target named is Focal adhesion kinase 1 (Homo sapiens, UniProt Q05397). Nature of the assay: Inhibition of human-recombinant full-length FAK after 4 hrs by kinase-Glo-luminescence assay. The procedure, abridged: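 Full-length recombinant human FAK incubated with ATP and substrate in kinase buffer, with or without compound, for 4 h at room temperature. Final drug concentrations 100, 30, 10 and 3 µg/mL. Remaining ATP measured by Kinase-Glo luminescence.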
Focal adhesion kinase 1, sequence (Q05397 whole entry): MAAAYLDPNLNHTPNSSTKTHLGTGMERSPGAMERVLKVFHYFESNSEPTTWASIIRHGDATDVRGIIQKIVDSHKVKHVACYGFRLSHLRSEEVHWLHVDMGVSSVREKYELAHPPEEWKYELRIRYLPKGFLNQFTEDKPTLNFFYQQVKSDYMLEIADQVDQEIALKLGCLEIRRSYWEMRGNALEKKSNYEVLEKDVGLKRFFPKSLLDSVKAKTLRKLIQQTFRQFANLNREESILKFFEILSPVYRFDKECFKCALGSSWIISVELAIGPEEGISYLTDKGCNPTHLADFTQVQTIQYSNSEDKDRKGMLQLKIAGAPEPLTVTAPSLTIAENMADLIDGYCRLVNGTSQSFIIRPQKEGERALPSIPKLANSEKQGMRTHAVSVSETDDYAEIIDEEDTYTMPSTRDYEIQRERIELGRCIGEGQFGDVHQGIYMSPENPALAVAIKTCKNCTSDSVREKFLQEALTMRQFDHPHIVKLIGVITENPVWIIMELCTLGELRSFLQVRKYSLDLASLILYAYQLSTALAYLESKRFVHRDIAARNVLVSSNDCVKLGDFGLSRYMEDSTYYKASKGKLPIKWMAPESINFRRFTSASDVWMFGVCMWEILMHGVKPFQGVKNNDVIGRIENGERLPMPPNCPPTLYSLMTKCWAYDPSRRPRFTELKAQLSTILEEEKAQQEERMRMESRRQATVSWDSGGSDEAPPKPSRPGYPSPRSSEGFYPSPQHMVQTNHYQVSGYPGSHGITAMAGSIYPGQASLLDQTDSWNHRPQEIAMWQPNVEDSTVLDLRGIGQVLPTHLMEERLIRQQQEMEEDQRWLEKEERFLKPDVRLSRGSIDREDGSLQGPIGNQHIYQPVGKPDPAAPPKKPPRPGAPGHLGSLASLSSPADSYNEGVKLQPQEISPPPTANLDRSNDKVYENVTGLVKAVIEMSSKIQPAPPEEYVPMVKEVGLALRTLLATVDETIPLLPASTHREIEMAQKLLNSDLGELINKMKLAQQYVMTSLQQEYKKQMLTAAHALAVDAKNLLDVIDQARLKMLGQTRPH

The target in assay [4] is Vascular endothelial growth factor receptor 2 (Homo sapiens, UniProt P35968). The assay is described as follows: Inhibition of VEGFR-2 (unknown origin) using gastrin as substrate after 1 hr by fluorescence assay. The procedure, abridged: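 Phosphorylated or nonphosphorylated VEGFR-2 kinase domain, 5 nM, incubated with compound (10-point titration, 4 to 0.1 µM) and 1 µM gastrin substrate in Tris-HCl pH 7.5 with MgCl2, NaCl, EGTA, DTT, orthovanadate and BSA, 30 min at 25 °C. ATP then added to 11.8 µM final for 60 min at room temperature. Eu-anti-phosphotyrosine time-resolved fluorescence read at 665 nm; triplicate.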
Vascular endothelial growth factor receptor 2, sequence (P35968 whole entry, the tested form may be a part): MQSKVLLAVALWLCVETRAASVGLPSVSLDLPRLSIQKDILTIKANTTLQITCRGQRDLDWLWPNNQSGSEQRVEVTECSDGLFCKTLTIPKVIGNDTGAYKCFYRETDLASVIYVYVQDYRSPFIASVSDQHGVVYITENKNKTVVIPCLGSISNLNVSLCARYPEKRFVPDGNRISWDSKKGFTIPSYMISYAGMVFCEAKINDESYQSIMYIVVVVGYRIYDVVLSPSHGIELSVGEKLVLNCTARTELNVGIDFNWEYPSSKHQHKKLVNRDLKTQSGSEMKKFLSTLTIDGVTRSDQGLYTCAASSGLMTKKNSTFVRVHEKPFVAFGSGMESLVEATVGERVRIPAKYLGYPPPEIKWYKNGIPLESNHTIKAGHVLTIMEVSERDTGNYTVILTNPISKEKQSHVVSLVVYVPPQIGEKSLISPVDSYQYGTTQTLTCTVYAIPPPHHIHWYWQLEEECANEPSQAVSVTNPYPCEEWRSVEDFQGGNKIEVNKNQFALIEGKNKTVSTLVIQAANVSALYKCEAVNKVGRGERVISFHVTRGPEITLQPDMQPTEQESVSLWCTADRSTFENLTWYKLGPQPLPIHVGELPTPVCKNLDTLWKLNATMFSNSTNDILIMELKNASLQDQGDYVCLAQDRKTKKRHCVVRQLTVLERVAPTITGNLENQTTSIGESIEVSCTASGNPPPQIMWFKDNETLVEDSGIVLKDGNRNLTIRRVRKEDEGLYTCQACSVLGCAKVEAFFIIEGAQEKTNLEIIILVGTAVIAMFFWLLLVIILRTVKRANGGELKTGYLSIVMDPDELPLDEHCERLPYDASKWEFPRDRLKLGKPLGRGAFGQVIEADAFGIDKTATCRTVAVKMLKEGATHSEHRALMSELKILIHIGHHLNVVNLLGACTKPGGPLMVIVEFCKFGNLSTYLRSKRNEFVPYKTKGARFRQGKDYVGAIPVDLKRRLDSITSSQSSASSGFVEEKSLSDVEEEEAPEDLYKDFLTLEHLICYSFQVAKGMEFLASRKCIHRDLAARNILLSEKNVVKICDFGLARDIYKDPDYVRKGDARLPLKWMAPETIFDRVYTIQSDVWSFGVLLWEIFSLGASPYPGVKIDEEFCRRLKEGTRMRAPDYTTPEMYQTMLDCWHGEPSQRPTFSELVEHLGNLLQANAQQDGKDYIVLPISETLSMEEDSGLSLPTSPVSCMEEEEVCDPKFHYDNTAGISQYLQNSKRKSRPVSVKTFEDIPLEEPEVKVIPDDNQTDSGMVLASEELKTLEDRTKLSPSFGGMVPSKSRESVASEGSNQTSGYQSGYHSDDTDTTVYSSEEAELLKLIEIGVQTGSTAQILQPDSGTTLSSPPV

In assay [5] the target is T1, Epidermal growth factor receptor. The conditions noted are these: A549, 0.02 to 0.32 uM. The source holds these as a separate data set.
Assay [6] addresses Receptor tyrosine-protein kinase erbB-3 (Homo sapiens, UniProt P21860). The assay is described as follows: Inhibition of human recombinant HER-3 cytoplasmic domain (665 to 1339) autophosphorylation after 1 hr. In a few lines:
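HER-3 cytoplasmic domain (aa 665–1339) from 1.8 Kb human cDNA. Assayed by the same DELFIA autophosphorylation procedure as EGFR/HER-2: compound preincubated with enzyme, ATP-MgCl2 for 1 h, europium anti-phosphotyrosine time-resolved fluorescence read-out.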

The source made the active and inactive calls. The calls are words filed in the database; no cut-off is given here.

Receptor tyrosine-protein kinase erbB-3, sequence (P21860 whole entry, the tested form may be a part): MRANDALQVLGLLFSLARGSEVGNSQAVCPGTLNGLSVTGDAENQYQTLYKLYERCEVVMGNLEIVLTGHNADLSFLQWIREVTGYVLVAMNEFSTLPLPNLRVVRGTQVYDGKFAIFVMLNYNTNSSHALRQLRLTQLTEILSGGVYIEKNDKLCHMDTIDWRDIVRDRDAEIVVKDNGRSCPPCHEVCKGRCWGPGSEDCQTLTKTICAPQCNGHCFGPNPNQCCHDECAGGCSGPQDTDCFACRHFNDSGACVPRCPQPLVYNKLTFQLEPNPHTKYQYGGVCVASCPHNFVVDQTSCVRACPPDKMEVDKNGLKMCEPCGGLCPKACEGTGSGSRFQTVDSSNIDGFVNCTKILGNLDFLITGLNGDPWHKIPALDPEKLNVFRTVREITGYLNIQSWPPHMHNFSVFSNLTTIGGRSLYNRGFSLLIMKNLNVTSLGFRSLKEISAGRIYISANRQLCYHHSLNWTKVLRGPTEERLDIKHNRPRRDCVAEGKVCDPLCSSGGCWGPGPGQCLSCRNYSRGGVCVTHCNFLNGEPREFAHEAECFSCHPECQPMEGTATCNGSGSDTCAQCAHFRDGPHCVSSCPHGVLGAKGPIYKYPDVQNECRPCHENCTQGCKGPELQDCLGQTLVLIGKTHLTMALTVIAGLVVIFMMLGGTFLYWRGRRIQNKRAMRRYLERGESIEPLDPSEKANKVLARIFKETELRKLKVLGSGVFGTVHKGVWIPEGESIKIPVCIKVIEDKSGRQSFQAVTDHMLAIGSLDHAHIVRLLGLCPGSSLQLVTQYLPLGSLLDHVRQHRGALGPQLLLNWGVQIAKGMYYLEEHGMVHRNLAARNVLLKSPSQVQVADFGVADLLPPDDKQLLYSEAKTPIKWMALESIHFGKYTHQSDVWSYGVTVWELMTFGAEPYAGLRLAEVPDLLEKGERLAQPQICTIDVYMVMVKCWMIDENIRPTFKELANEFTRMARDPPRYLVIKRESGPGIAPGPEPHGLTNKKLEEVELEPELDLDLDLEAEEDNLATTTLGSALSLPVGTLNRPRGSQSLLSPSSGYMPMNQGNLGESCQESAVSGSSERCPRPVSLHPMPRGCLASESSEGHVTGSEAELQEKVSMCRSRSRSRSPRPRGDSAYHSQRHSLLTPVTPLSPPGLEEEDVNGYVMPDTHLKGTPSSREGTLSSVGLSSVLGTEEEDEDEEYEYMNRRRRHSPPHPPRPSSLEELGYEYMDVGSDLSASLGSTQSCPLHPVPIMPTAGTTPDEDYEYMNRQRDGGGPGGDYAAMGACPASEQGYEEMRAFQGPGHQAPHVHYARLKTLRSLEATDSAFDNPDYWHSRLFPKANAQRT

As to `NC(=S)N1N=C(c2ccccc2)CC1c1cccc2ccccc12` (configuration not stated), the GI50 with A549 was determined as 1.44 µM; in the assay with MCF7, 44.5 µM. For the same compound, the values for the IC50 in assay [1] and in [2] were 2.23 µM and 7.24 µM, respectively.

As for `COc1ccc(C2=NN(C(N)=S)C(c3ccc4ccccc4c3)C2)cc1` (configuration not stated), the GI50 with A549 amounted to 0.46 µM; in the assay on MCF7 it was 2.12 µM. In addition, the values for the IC50 in assay [1] and in [2] were 1.04 µM and 3.28 µM, respectively.

Consider `Cc1ccc(C2=NN(C(N)=S)C(c3cccc4ccccc34)C2)cc1` (configuration not stated), for which the figures for the GI50 with A549 and with MCF7 were 1.21 µM and 29.1 µM, respectively. In addition, the values for the IC50 in assay [1] and in [2] were 2.06 µM and 6.68 µM, respectively.

In the case of `Clc1ccc(C2=NN(c3ccccc3)C(c3cccc4ccccc34)C2)cc1Cl` (configuration not stated), the GI50 is 0.2 µM in the assay with A549 and 0.81 µM in the assay on MCF7. The IC50 turned out to be 0.14 µM in [1] and 1.98 µM in [2].

For the compound `NC(=S)N1N=C(c2ccc(F)cc2)CC1c1ccc2ccccc2c1` (configuration not stated), the GI50 with A549 stood at 4.18 µM; with MCF7 it was 0.88 µM. Moreover, the figures for the IC50 in assay [1] and in [2] were 3.28 µM and 1.75 µM, respectively.

As for `Clc1ccc(C2=NN(c3ccccc3)C(c3ccc4ccccc4c3)C2)cc1Cl` (configuration not stated), the inhibition entry in assay [3] and in assay [5] was “Active” in each case. Further, the IC50 at Focal adhesion kinase 1 came to 6.2 µM; in [4] it was 1.83 µM; in assay [1], 0.05 µM; in [2] it was 1.02 µM; in assay [6], 35.9 µM. Further, the results for the GI50 in the assay with A549 and in the assay on MCF7 were 0.11 µM and 0.39 µM, respectively.

As to `COc1ccc(C2=NN(c3ccccc3)C(c3cccc4ccccc34)C2)cc1` (configuration not stated), the IC50 came out at 10.3 µM at Focal adhesion kinase 1; 3.4 µM in assay [4]; 0.1 µM in [1]; 3.01 µM in [2]; 40.2 µM in assay [6]. In addition, the GI50 was 0.16 µM with A549 and 1.71 µM in the assay with MCF7.

Take `Fc1ccc(C2=NN(c3ccccc3)C(c3ccc4ccccc4c3)C2)cc1` (configuration not stated): the GI50 in the assay on A549 turned out to be 0.23 µM; in the assay with MCF7, 0.85 µM. In addition, the values for the IC50 in [1] and in [2] were 0.3 µM and 2.01 µM, respectively.

For `NC(=S)N1N=C(c2ccc(Cl)c(Cl)c2)CC1c1ccc(O)cc1` (configuration not stated), the figures for the GI50 in the assay on A549 and in the assay with MCF7 were 33.5 µM and 27.6 µM, respectively. Also, in assay [2], the IC50 stood at 6.58 µM.

Consider `NC(=S)N1N=C(c2ccc(Cl)cc2)CC1c1cccc2ccccc12` (configuration not stated), for which the figures for the GI50 in the assay on A549 and in the assay on MCF7 were 0.38 µM and 11.2 µM, respectively. In addition, the IC50 in assay [2] came out at 5.46 µM.

For the compound `Clc1ccc(C2=NN(c3ccccc3)C(c3ccc4ccccc4c3)C2)cc1` (configuration not stated), the GI50 in the assay on A549 was 0.16 µM; in the assay on MCF7 it was 0.53 µM. Moreover, the IC50 in [1] stood at 0.11 µM; in assay [2], 1.46 µM.

Regarding `Brc1ccc(C2=NN(c3ccccc3)C(c3ccc4ccccc4c3)C2)cc1` (configuration not stated), the GI50 is 0.36 µM with A549 and 0.48 µM in the assay on MCF7. Also, the IC50 was 0.71 µM in [1] and 1.28 µM in assay [2].

Take `c1ccc(C2=NN(c3ccccc3)C(c3ccc4ccccc4c3)C2)cc1` (configuration not stated): the GI50 in the assay with A549 worked out at 0.22 µM; in the assay on MCF7, 0.73 µM. The IC50 in [1] is 0.24 µM; in assay [2], 1.89 µM.

In the case of `Brc1ccc(C2=NN(c3ccccc3)C(c3cccc4ccccc34)C2)cc1` (configuration not stated), the values for the GI50 in the assay with A549 and in the assay with MCF7 were 0.25 µM and 1.03 µM, respectively. Besides, the IC50 in [1] was determined as 0.49 µM; in assay [2], 2.32 µM.

As for `NC(=S)N1N=C(c2ccc(F)cc2)CC1c1cccc2ccccc12` (configuration not stated), the 50% growth inhibitory concentration (GI50) with A549 and in the assay with MCF7 was more than 50 µM throughout. The IC50 in assay [1] came to 8.25 µM; in assay [2] it was 10.6 µM.

Regarding `NC(=S)N1N=C(c2ccccc2)CC1c1ccc2ccccc2c1` (configuration not stated), the values for the GI50 with A549 and in the assay with MCF7 were 3.21 µM and 13.8 µM, respectively. Moreover, the IC50 in assay [1] amounted to 3.01 µM; in assay [2] it was 5.69 µM.

For the compound `Cc1ccc(C2=NN(c3ccccc3)C(c3cccc4ccccc34)C2)cc1` (configuration not stated), the results for the GI50 with A549 and in the assay with MCF7 were 0.19 µM and 0.74 µM, respectively. Also, the results for the 50% inhibitory concentration (IC50) in assay [1] and in assay [2] were 0.2 µM and 1.91 µM, respectively.

`Cc1ccc(C2=NN(C(N)=S)C(c3ccc4ccccc4c3)C2)cc1` (configuration not stated): the IC50 is 28.7 µM on Focal adhesion kinase 1; 2.1 µM in [4]; 0.52 µM in assay [1]; 1.04 µM in [2]; 63.2 µM in assay [6]. Besides, the GI50 in the assay with A549 worked out at 0.27 µM; in the assay with MCF7 it was 0.39 µM.

Take `NC(=S)N1N=C(c2ccc(Cl)cc2)CC1c1ccc2ccccc2c1` (configuration not stated): the GI50 in the assay with A549 came to 0.26 µM; in the assay on MCF7, 3.31 µM. Moreover, the IC50 in [2] is 3.87 µM.

As to `Fc1ccc(C2=NN(c3ccccc3)C(c3cccc4ccccc34)C2)cc1` (configuration not stated), the GI50 with A549 is 0.49 µM; in the assay with MCF7 it was 2.68 µM. In addition, the IC50 in assay [1] came out at 1.07 µM; in assay [2], 3.59 µM.

For `NC(=S)N1N=C(c2ccc(Br)cc2)CC1c1cccc2ccccc12` (configuration not stated), the GI50 in the assay on A549 was 49.1 µM; in the assay with MCF7, more than 50 µM. The IC50 in assay [1] was 5.68 µM; in [2], 9.15 µM.

Consider `C#Cc1cccc(Nc2ncnc3cc(OCCOC)c(OCCOC)cc23)c1` [ERLOTINIB], for which the results for the GI50 in the assay with A549 and in the assay with MCF7 were 0.03 µM and 0.08 µM, respectively.

Consider `Cc1ccc(C2=NN(c3ccccc3)C(c3ccc4ccccc4c3)C2)cc1` (configuration not stated), for which the IC50 was determined as 11.5 µM on Focal adhesion kinase 1; 1.56 µM in assay [4]; 0.06 µM in assay [1]; 1.13 µM in [2]; 45.3 µM in assay [6]. The figures for the GI50 in the assay with A549 and with MCF7 were 0.13 µM and 0.39 µM, respectively.

As for `NC(=S)N1N=C(c2ccc(Cl)c(Cl)c2)CC1c1ccc2ccccc2c1` (configuration not stated), the IC50 came out at 9.9 µM at Focal adhesion kinase 1; 3.2 µM in [4]; 0.66 µM in assay [1]; 0.88 µM in assay [2]; 51.7 µM in assay [6]. Besides, the GI50 with A549 stood at 0.31 µM; with MCF7, 0.35 µM.

In the case of `c1ccc(C2=NN(c3ccccc3)C(c3cccc4ccccc34)C2)cc1` (configuration not stated), the GI50 is 1.98 µM in the assay with A549 and 3.29 µM in the assay on MCF7. Further, the IC50 amounted to 2.52 µM in assay [1] and 3.83 µM in assay [2].

On to `NC(=S)N1N=C(c2ccc(Cl)c(Cl)c2)CC1c1cccc2ccccc12` (configuration not stated), for which the GI50 came to 0.18 µM with A549 and 33.1 µM with MCF7. Also, the IC50 amounted to 0.21 µM in [1] and 6.84 µM in assay [2].

In the case of `Clc1ccc(C2=NN(c3ccccc3)C(c3cccc4ccccc34)C2)cc1` (configuration not stated), the results for the GI50 with A549 and in the assay on MCF7 were 0.33 µM and 1.82 µM, respectively. For the same compound, the values for the IC50 in assay [1] and in assay [2] were 0.68 µM and 3.07 µM, respectively.

For `COc1ccc(C2=NN(c3ccccc3)C(c3ccc4ccccc4c3)C2)cc1` (configuration not stated), the GI50 came out at 0.16 µM in the assay with A549 and 0.55 µM with MCF7. Further, the IC50 in assay [2] was 1.45 µM.

Consider `COc1ccc(C2CC(c3ccc(C)c(C)c3)=NN2C(N)=S)cc1` (configuration not stated), for which the values for the GI50 in the assay on A549 and with MCF7 were 0.34 µM and 3.79 µM, respectively. Also, the IC50 in assay [2] stood at 2.77 µM.

Regarding `NC(=S)N1N=C(c2ccc(Br)cc2)CC1c1ccc2ccccc2c1` (configuration not stated), the 50% growth inhibitory concentration (GI50) in the assay on A549 was found to be 0.23 µM; in the assay with MCF7, 0.44 µM. Also, the IC50 in assay [1] was found to be 0.35 µM; in assay [2] it was 1.21 µM.

In the case of `COc1ccc(C2=NN(C(N)=S)C(c3cccc4ccccc34)C2)cc1` (configuration not stated), the IC50 on Focal adhesion kinase 1 stood at 13.6 µM; in assay [4] it was 4.1 µM; in assay [1], 0.16 µM; in [2], 4.18 µM; in assay [6], 55.6 µM. Further, the GI50 turned out to be 0.17 µM in the assay on A549 and 4.18 µM in the assay on MCF7.

(Values after ChEMBL document CHEMBL2321654, “Design, modification and 3D QSAR studies of novel naphthalin-containing pyrazoline derivatives with/without thiourea skeleton as anticancer agents” (Bioorg Med Chem, 2013).)
